# Experimental data published in PubChem BioAssay.
# Calls of active or inactive are those of the source.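 How the source made its calls, unless noted: active means viability at or below 10% of carrier control in both of two separate runs; inconclusive means viability at or below 10% in only one of the two runs; inactive means the rest.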
# Columns and labels:
# [1] = reducers of endogenous Her2 protein level, primary screen, SKBR3 breast tumor cells, AlphaScreen, ATP viability (AID 461;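 active means Her2 level under about 52% in both replicate screens, with viability over 70% of control, limit read from the data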;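 on Her2 level: lower value means less Her2 protein in the cells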;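 on viability: percent of carrier control wells set as 100% viability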); conditions: 18-24 h, measured here: SKBR3 viability, ATP luminescence, at 10 µM
# [2] = target: Receptor tyrosine-protein kinase erbB-2 (Homo sapiens) (UniProt P04626); assay: as above; conditions: 18-24 h, at 10 µM, stronger effect = lower value
# [3] = SK-BR-3 cell growth inhibitors, pilot screen, 24 h, human (AID 572); conditions: SK-BR-3 viability, CellTiter-Glo luminescence, at 10 µM, stronger effect = lower value;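 further: compound exposure lasted between 18 and 24 h rather than exactly 24 h; 100% = carrier-treated control wells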
# [4] = HUVEC growth inhibition – cell-based, human, primary screen (AID 575;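 active means viability at or below 30% in both replicate assays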;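 further: 100% = median of untreated cell wells with 0.1% DMSO on each plate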); conditions: HUVEC proliferation, CellTiter-Glo luminescence, 72 h; at 10 µM; stronger effect = lower value
# In short: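 Material: primary human umbilical vein endothelial cells / Schedule: 72 h exposure, 37 °C, 5% CO2, 30 min RT equilibration / Signal: ATP-based CellTiter-Glo luminescent read / Read-out basis: percent of median DMSO-control luminescence / Control set: 32 DMSO-only cell-control wells (high), 32 MePR drug-control wells (low) per plate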
# [5] = growth inhibitors of H69AR lung tumor, primary screen, human, duplicate replicates (AID 580;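 active means viability at or under a set limit in both replicates, limit being median viability minus 3 SD, cut at about 48% in these data, passing the limit was not always enough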;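 further: 100% = mean luminescence of untreated wells and 0% = no signal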); conditions: H69AR lung tumor cells viability, ATP luminescence, 72 h; at 10 µM; stronger effect = lower value
# [6] = reversal of MRP1-mediated doxorubicin resistance, pilot screen, H69AR cells, doxorubicin co-treatment (AID 601;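 active means viability loss from added drug above about 55%, and viability with drug at most 40%, in both replicates, limit read from the data, passing the limit was not always enough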); conditions: CellTiter-Glo, 72 h, at 10 µM; for differential viability (reversal): stronger effect = higher value
# [7] = 384-well plate pilot, post-Golgi transport modulator project, inhibition of yeast transport mutant growth (AID 636; in the data active means inhibition above about 31%); conditions: absorbance 615 nm, about 18 h, stronger effect = higher value
# [8] = growth suppression of yeast trafficking mutant, preliminary HTS, modulators of trafficking downstream of Golgi apparatus project, 1536-format plate, OD 615 nm (AID 637; in the data active means inhibition above about 30%); conditions: yeast transport mutant growth, absorbance 615 nm, 18 h; stronger effect = higher value
# [9] = H69AR cells + 2 uM doxorubicin, measured here: viability with 2 uM doxorubicin, stronger effect = lower value
# [10] = H69AR cells, compound alone cytotoxicity
# Sequence of Receptor tyrosine-protein kinase erbB-2 (Homo sapiens) (P04626 whole entry, looked up): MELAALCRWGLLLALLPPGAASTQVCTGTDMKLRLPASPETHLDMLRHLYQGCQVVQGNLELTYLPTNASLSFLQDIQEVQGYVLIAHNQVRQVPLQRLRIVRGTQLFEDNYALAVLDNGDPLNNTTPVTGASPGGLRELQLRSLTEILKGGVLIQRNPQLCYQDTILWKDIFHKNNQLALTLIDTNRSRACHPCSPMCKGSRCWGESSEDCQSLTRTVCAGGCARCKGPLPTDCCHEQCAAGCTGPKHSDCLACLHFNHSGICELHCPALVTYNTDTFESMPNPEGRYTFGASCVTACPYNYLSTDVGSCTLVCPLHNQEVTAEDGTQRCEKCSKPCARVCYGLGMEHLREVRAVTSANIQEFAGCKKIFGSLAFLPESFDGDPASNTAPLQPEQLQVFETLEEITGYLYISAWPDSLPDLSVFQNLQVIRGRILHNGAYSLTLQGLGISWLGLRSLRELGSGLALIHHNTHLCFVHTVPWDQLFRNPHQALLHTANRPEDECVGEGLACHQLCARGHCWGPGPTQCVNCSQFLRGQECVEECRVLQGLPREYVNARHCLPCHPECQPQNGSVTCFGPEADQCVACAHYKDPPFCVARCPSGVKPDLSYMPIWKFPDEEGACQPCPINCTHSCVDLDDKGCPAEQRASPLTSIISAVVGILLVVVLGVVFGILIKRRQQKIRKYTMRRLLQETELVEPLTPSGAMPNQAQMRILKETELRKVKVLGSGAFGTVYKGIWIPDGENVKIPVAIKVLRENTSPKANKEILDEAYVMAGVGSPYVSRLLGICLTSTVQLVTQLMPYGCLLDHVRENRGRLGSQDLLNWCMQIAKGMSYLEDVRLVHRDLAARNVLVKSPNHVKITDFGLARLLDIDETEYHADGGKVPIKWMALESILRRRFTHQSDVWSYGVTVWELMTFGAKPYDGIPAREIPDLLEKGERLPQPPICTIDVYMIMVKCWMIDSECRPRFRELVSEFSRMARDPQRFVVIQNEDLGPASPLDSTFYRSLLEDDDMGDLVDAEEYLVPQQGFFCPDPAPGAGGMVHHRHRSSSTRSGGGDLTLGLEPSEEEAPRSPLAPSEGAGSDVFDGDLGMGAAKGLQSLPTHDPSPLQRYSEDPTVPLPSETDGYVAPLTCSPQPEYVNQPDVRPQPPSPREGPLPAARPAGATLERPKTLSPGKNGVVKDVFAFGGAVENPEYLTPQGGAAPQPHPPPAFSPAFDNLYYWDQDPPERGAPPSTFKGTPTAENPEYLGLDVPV
Compound,viability [1],Her2 level [2],viability [3],viability [4],viability [5],differential viability (reversal) ([6]; H69AR cells + 2 uM doxorubicin),"viability [6, 9]","viability [6, 10]",inhibition [7],inhibition [8]
COc1ccccc1N1CCN(CCCNC(=O)Nc2ccccc2)CC1,129%,83.5% (inactive),129% (inactive),84.5% (inactive),90.3% (inactive),-1.53% (inactive),91.8%,90.3%,-2.76% (inactive),-0.48% (inactive)
Cc1ccc(-n2c(Cn3cnc4ccccc43)nnc2SCC(=O)O)cc1,102%,108% (inactive),102% (inactive),94.3% (inactive),97.7% (inactive),5.34% (inactive),92.3%,97.7%,-4.13% (inactive),24.3% (inactive)
CC(C)C(c1nnnn1CC1CCCO1)N1CCN(Cc2ccc3c(c2)OCO3)CC1 (stereo not given),102%,82.5% (inactive),102% (inactive),113% (inactive),95.3% (inactive),4.93% (inactive),90.3%,95.3%,-6.44% (inactive),-3.97% (inactive)
Cc1cc2oc(=O)cc(CN3CCN(Cc4ccc5c(c4)OCO5)CC3)c2cc1C,96.5%,91.5% (inactive),96.5% (inactive),84.3% (inactive),80.6% (inactive),0.615% (inactive),80%,80.6%,-5.73% (inactive),-1.29% (inactive)
CCc1ccccc1NC(=O)CN(c1cccc(OC)c1)S(C)(=O)=O,112%,124% (inactive),112% (inactive),110% (inactive),100% (inactive),14.6% (inactive),85.8%,100%,-4% (inactive),-7.74% (inactive)
CN1CCN(/C=N/c2sc3c(c2C#N)CCCCC3)CC1,97%,96.5% (inactive),97% (inactive),75.9% (inactive),84.2% (inactive),6.14% (inactive),78.1%,84.2%,0.67% (inactive),-9.52% (inactive)
O=C(CSc1nc2ccccc2n1CC(=O)N1CCCC1)Nc1nccs1,106%,93% (inactive),106% (inactive),98.4% (inactive),95.3% (inactive),16.4% (inactive),78.9%,95.3%,-0.92% (inactive),-6.73% (inactive)
Cc1cc(C)c(-c2cc(C(=O)Nc3c(C)n(C)n(-c4ccccc4)c3=O)[nH]n2)c(O)c1,99.5%,98% (inactive),99.5% (inactive),97.5% (inactive),105% (inactive),4.32% (inactive),100%,105%,-1.97% (inactive),-5.09% (inactive)
O=C(O)c1cc2c([nH]c1=O)CCCC2,93.5%,81.5% (inactive),93.5% (inactive),95% (inactive),88.8% (inactive),0.75% (inactive),88%,88.8%,-2.24% (inactive),-1.82% (inactive)
Cc1cc2c(s1)c1cnn(CC(=O)NCCc3ccccc3)c(=O)c1n2C,120%,98.5% (inactive),120% (inactive),118% (inactive),87.1% (inactive),5.06% (inactive),82%,87.1%,-5.81% (inactive),-3.5% (inactive)
CC1=C(C(=O)OC2CCCCC2)C(c2cccnc2)n2ncnc2N1 (stereo not given),104%,66.5% (inactive),104% (inactive),105% (inactive),81.8% (inactive),-8.64% (inactive),90.4%,81.8%,-6.58% (inactive),-5.83% (inactive)
O=C(Nc1nccs1)c1ccc(COc2ccccc2Br)o1,118%,91.5% (inactive),118% (inactive),50.3% (inactive),80.9% (inactive),-2.83% (inactive),83.7%,80.9%,-2.27% (inactive),-7.26% (inactive)
COc1cc(C2C(C#N)=C(N)Oc3cc(N)ccc32)cc(OC)c1OC (stereo not given),91.5%,75% (inactive),91.5% (inactive),42.1% (inactive),32.3% (active),-28.8% (inactive),61.1%,32.3%,-4% (inactive),8.03% (inactive)
Cc1nc2ncnn2c(Nc2ccc3c(c2)OCCO3)c1C,91%,110% (inactive),91% (inactive),106% (inactive),73.7% (inactive),-23.6% (inactive),97.3%,73.7%,2.8% (inactive),26.1% (inactive)
COc1ccc(Cc2noc(-c3ccc(C)cc3)n2)cc1,91%,131% (inactive),91% (inactive),90.1% (inactive),91.2% (inactive),14.9% (inactive),76.3%,91.2%,4.87% (inactive),45.8% (active)
CCCCn1nc(C(=O)N2CCc3ccccc32)c2ccccc2c1=O,81.5%,110% (inactive),81.5% (inactive),91.8% (inactive),93.9% (inactive),-11.2% (inactive),105%,93.9%,-0.4% (inactive),-10.6% (inactive)

Compound,viability [1],Her2 level [2],viability [3],viability [4],viability [5],differential viability (reversal) ([6]; H69AR cells + 2 uM doxorubicin),"viability [6, 9]","viability [6, 10]",inhibition [7],inhibition [8]
N#Cc1c2n(c(=S)n(-c3ccccn3)c1=O)CCCCC2,81.5%,91.5% (inactive),81.5% (inactive),97.8% (inactive),86% (inactive),-5.17% (inactive),91.1%,86%,2.99% (inactive),-10.7% (inactive)
COc1ccc(N(CC(=O)NC2CCCC2)C(=O)Cn2nnc(-c3ccc(C)cc3)n2)cc1,79%,99.5% (inactive),79% (inactive),95.5% (inactive),89.1% (inactive),-4.01% (inactive),93.1%,89.1%,2.76% (inactive),-7.58% (inactive)
CCCCC(c1nnnn1C1CCCC1)N1CCN(C2CCCCC2)CC1 (stereo not given),81.5%,74% (inactive),81.5% (inactive),106% (inactive),92.7% (inactive),20.4% (inactive),72.2%,92.7%,-6.62% (inactive),1.83% (inactive)
COC(=O)c1cc(O)c(OCc2ccccc2)c(O)c1,88%,98% (inactive),88% (inactive),114% (inactive),94.3% (inactive),18% (inactive),76.3%,94.3%,2.63% (inactive),-7.09% (inactive)
CC1(C)NC(=O)N(CNc2cc(Cl)ccc2Cl)C1=O,104%,87.5% (inactive),104% (inactive),85.7% (inactive),96.4% (inactive),0.94% (inactive),95.5%,96.4%,-3.55% (inactive),-1.82% (inactive)
Cc1ccc(C2Nc3ccccc3-c3nc4ccccc4n32)o1 (stereo not given),97%,89.5% (inactive),97% (inactive),54.4% (inactive),38.3% (active),-18.1% (inactive),56.4%,38.3%,-1.37% (inactive),4.44% (inactive)
COCCOC(=O)/C=C1/NC(=O)CS1,96.5%,94.5% (inactive),96.5% (inactive),106% (inactive),93.8% (inactive),4.28% (inactive),89.6%,93.8%,-5.6% (inactive),1.48% (inactive)
CCc1nnc(NC(=O)CN2CCN(c3ccccc3OC)CC2)s1,99.5%,89% (inactive),99.5% (inactive),64.9% (inactive),50.7% (inactive),25.5% (inactive),25.2%,50.7%,-0.39% (inactive),-5.56% (inactive)
CCOc1ncccc1C(=O)OCC(=O)N1CC(=O)Nc2ccccc21,87%,97% (inactive),87% (inactive),100% (inactive),99.7% (inactive),2.01% (inactive),97.7%,99.7%,-0.78% (inactive),-4.92% (inactive)
Nn1c(SCC(=O)Nc2ccc3c(c2)OCO3)nnc1C1CC1,102%,78.5% (inactive),102% (inactive),105% (inactive),94.2% (inactive),2% (inactive),92.2%,94.2%,-5.41% (inactive),8.25% (inactive)
O=C(CN1CCCN(S(=O)(=O)c2ccc(Br)cc2)CC1)Nc1ccc2cn[nH]c2c1,106%,109% (inactive),106% (inactive),73.1% (inactive),7.15% (active),-13.3% (inactive),20.5%,7.15%,-2.37% (inactive),2.79% (inactive)
Cc1ccc(NC(=O)Cn2cccc2)cc1Cl,94%,85% (inactive),94% (inactive),98.5% (inactive),96.3% (inactive),17.9% (inactive),78.5%,96.3%,-5.95% (inactive),-3.67% (inactive)
Cc1cccc(NC2SC(=O)N(c3ccccc3)C2=O)c1 (stereo not given),100%,81% (inactive),100% (inactive),88.9% (inactive),87.6% (inactive),-10.4% (inactive),97.9%,87.6%,-3.25% (inactive),-5.5% (inactive)
CCN1CCN(c2ncnc3c2oc2nc(C)c4c(c23)CC(C)(C)OC4)CC1,91.5%,122% (inactive),91.5% (inactive),98.3% (inactive),97% (inactive),-1.16% (inactive),98.1%,97%,-0.78% (inactive),-3.17% (inactive)
COc1cc(SC)ccc1C(=O)Nc1ccon1,98.5%,104% (inactive),98.5% (inactive),93% (inactive),101% (inactive),6.34% (inactive),94.5%,101%,0.27% (inactive),18.6% (inactive)
COc1cc(C(c2sc3nc(C)nn3c2O)N2CC(C)CC(C)C2)cc(OC)c1OC (stereo not given),78%,98.5% (inactive),78% (inactive),98.8% (inactive),103% (inactive),0.2% (inactive),103%,103%,0.9% (inactive),0.17% (inactive)
